High-throughput results as filed in PubChem BioAssay.
The list is not random: actives were taken first. Their share in the collection is about 3.5%.
MrgX1 PAM: allosterically activates human MrgX1 receptor signaling; Q96LB2; MrgX1-HEK293, Fluo-4 calcium flux, FDSS; hits give high values; B-score at 10 µM; actives 0.63% (n = 310,000); AID 588675;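 active means plate-corrected calcium response at least 3 library SD above typical, normal starting fluorescence, not activating the receptor alone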;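 further: compound read alongside a low EC10 to EC30 dose of BAM8-22 agonist; peak minus trough fluorescence over baseline measured at the second addition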
Target sequence (Q96LB2 whole entry, looked up): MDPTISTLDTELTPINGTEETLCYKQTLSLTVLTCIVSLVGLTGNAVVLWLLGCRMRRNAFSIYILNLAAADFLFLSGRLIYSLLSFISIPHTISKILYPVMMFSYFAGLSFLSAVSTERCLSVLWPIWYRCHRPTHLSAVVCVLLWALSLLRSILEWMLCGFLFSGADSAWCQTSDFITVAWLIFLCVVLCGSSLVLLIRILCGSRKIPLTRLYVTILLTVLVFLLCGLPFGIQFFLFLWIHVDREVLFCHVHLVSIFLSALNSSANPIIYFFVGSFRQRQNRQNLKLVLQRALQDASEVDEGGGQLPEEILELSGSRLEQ
MrgX1 agonist: agonists of human MrgX1 receptor. Q96LB2. MrgX1-HEK293 cells, Fluo-4 calcium fluorescence, agonist mode; hits give high values. B-score at 10 µM. actives 0.44% (n = 310,000);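 active means calcium response B-score plate-corrected fluorescence ratio at least 3 library SD, with starting fluorescence B-score inside 5 SD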
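Material: MrgX1-expressing HEK293 cells / Dosing: compound as first of three additions / Incubation: overnight seeding, then 1 h dark dye loading / Signal: Fluo-4 NW calcium fluorescence / Evaluation: B-scored fluorescence response ratio / Benchmarks: positive and negative control wells on each plate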
RGS4 pot: potentiators or activators of RGS4. HEK293 M3R/inducible RGS4, carbachol calcium flux Fluo4; hits give low values. B-score at 10 µM. actives 0.92% (n = 310,000). AID 463111;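 active means B-score of the integrated calcium signal more than 4 SD below the library mean, with starting fluorescence not abnormally high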;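 further: negative B-score means reduced calcium response which marks RGS4 activation or potentiation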
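Material: Inducible-RGS4 HEK293 cells carrying M3 receptor; also added: carbachol at ECmax as muscarinic agonist stimulus; incubation: compound preincubation 20 min at room temperature before agonist; signal: Fluo4-AM (2 µM) calcium-flux fluorescence, kinetic read; measure: integrated calcium ratio converted to B score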
RGS4 inh: inhibitors of human RGS4. actives 0.45% (n = 310,000). HEK293 M3R/RGS4 inducible, Fluo-4 calcium flux; hits give high values; triggered by carbachol at its EC20. AID 463165. B-score at 10 µM;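 active means B-score, a plate-corrected calcium signal, over three deviations above library mean, with baseline fluorescence within five deviations of library mean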;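 further: RGS4 expression induced by doxycycline in cells with stable M3 receptor; B-score is computed from the integrated fluorescence ratio over baseline after carbachol; higher B-score means a larger calcium signal and so more RGS4 inhibition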
Target sequence (P49798 whole entry, looked up): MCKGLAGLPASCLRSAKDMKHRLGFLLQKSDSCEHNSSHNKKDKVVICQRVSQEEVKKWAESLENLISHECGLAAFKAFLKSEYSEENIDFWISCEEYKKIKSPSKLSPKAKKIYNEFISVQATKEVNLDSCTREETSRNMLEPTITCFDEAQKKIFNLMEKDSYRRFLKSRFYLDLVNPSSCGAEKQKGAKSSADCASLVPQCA
MrgX1 antag: human MrgX1 receptor antagonism, primary screen | Q96LB2 | MRGX1-HEK293 calcium flux, Fluo-4, BAM8-22 antagonism; hits give low values | B-score at 10 µM | actives 1.3% (n = 310,000) | AID 588676;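 active means calcium-response B-score plate-corrected more than 3 library SD below zero, starting fluorescence within 5 deviations, no agonist response on first addition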;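 further: peak minus trough fluorescence over baseline after final BAM8-22 challenge near maximal dose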
RGS4 block valid: RGS4 inhibitor validation; HEK293 M3R/RGS4, carbachol calcium Fluo-4 fluorescence; carbachol added at its EC20; 0 = buffer wells, 100 = carbachol control; calcium response, % at 10 µM; actives 65% (n = 1,700); shares compounds with RGS4 inh;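 active means duplicate-averaged calcium response above the buffer-only control mean plus 5 SD of those controls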;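 further: integrated fluorescence ratio F max minus min over baseline F0; higher response in RGS4-induced cells means RGS4 inhibition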
M3R Ca ctr: non-induced cell nonspecific activity of RGS4 inhibitors; shares compounds with RGS4 inh; HEK293 M3R non-induced, carbachol calcium Fluo-4; submaximal (EC20) carbachol stimulus; buffer wells 0%, carbachol control wells 100%; activity (percent), % at 10 µM; actives 20% (n = 1,900); AID 493000; call rule not given here;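 further: RGS4 induction absent so cells express M3R without RGS4; higher means more calcium signal and flags a non-specific hit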
M3R basal Ca ctr: second RGS4 inhibitor counter-screen in uninduced cells lacking carbachol. shares compounds with RGS4 inh. HEK293 M3R/RGS4 non-induced, Fluo-4 calcium, no carbachol; normalised: buffer wells 0%, carbachol wells 100%. calcium response (agonist-mode artifact), % at 10 µM. actives 22% (n = 1,900). AID 493001;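 active means duplicate-averaged calcium rise in uninduced cells above buffer wells' mean plus 5 SD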
Numbers stand for hits.

`O=c1[nH]c(=O)n(-c2ccccc2)c(O)c1/C=C1/C(c2ccccc2)=Nc2ccccc21` gave MrgX1 PAM inactive, MrgX1 agonist 42, RGS4 pot inactive, RGS4 inh 9.1, MrgX1 antag inactive, RGS4 block valid 30%, M3R Ca ctr inactive and M3R basal Ca ctr 16%.
For CCOc1ccc(N2C(=O)NC(=O)/C(=C/c3cnc(SC)nc3)C2=O)cc1 the results were MrgX1 PAM inactive, MrgX1 agonist inactive, RGS4 pot inactive, RGS4 inh inactive and MrgX1 antag inactive.
For CCNc1cc(N2CCNCC2)ccc1[N+](=O)[O-] the results were MrgX1 PAM inactive, MrgX1 agonist inactive, RGS4 pot inactive, RGS4 inh inactive and MrgX1 antag inactive.
For CN(C)[C@@H]1C(=O)C(C(N)=O)=C(O)[C@@]2(O)C(=O)C3=C(O)c4c(O)cccc4[C@@](C)(O)C3[C@H](O)C12 (stereo partly specified) the results were MrgX1 PAM inactive, MrgX1 agonist inactive, RGS4 pot inactive, RGS4 inh inactive and MrgX1 antag inactive.
`O=C1NC(=O)N(Cc2ccc(F)cc2)C(=O)/C1=C\C=C\c1ccco1` gave MrgX1 PAM 8.3, MrgX1 agonist inactive, RGS4 pot inactive, RGS4 inh 12, MrgX1 antag inactive, RGS4 block valid 10%, M3R Ca ctr inactive and M3R basal Ca ctr 12%.
For CC1CCCCC1NC(=O)CNC(=S)N1CC2CC(C1)c1cccc(=O)n1C2 (stereo unspecified) the results were MrgX1 PAM inactive, MrgX1 agonist inactive, RGS4 pot inactive, RGS4 inh inactive and MrgX1 antag inactive.
Screening O=C(N/N=C/c1c(O)n(Cc2ccco2)c(=O)[nH]c1=O)c1ccccc1O returned MrgX1 PAM inactive, MrgX1 agonist inactive, RGS4 pot inactive, RGS4 inh inactive and MrgX1 antag inactive.
Screening COc1cc(/C=C/[N+](=O)[O-])ccc1O returned MrgX1 PAM inactive, MrgX1 agonist inactive, RGS4 pot inactive, RGS4 inh 26, MrgX1 antag inactive, RGS4 block valid 60%, M3R Ca ctr 74% and M3R basal Ca ctr inactive.
Screening O=C1NC(=O)N(c2ccccc2)C(=O)/C1=C\C=C\c1ccccc1 returned MrgX1 PAM inactive, MrgX1 agonist inactive, RGS4 pot inactive, RGS4 inh 16, MrgX1 antag inactive, RGS4 block valid 114%, M3R Ca ctr 31% and M3R basal Ca ctr 24%.
Screening Cn1cccc1/C=C1/C(=O)NC(=O)N(Cc2ccc(F)cc2)C1=O returned MrgX1 PAM inactive, MrgX1 agonist inactive, RGS4 pot inactive, RGS4 inh inactive, MrgX1 antag inactive, RGS4 block valid inactive, M3R Ca ctr inactive and M3R basal Ca ctr 9.0%.
Fc1ccccc1CNC1CN2CCC1CC2 (stereo unspecified) was read as MrgX1 PAM inactive, MrgX1 agonist inactive, RGS4 pot inactive, RGS4 inh inactive and MrgX1 antag inactive.
Cc1cccc(-n2c(O)c(/C=C3/C(c4ccccc4)=Nc4ccccc43)c(=O)[nH]c2=O)c1 was read as MrgX1 PAM inactive, MrgX1 agonist 47, RGS4 pot inactive, RGS4 inh inactive, MrgX1 antag inactive, M3R Ca ctr inactive and M3R basal Ca ctr 29%.
For CCN(CC)C(=O)c1ccc(NC(=O)CNC(C)c2cccc3ccccc23)cc1 (stereo unspecified) the results were MrgX1 PAM inactive, MrgX1 agonist inactive, RGS4 pot inactive, RGS4 inh inactive and MrgX1 antag inactive.
Cc1cccc(NP(=O)(Oc2ccccc2F)Oc2ccccc2F)c1C was read as MrgX1 PAM inactive, MrgX1 agonist inactive, RGS4 pot inactive, RGS4 inh 4.9, MrgX1 antag inactive, RGS4 block valid inactive, M3R Ca ctr inactive and M3R basal Ca ctr inactive.
For O=c1oc2ccccc2c(O)c1[C@H]1c2ccc(O)cc2Oc2c1c(=O)oc1ccccc21 the results were MrgX1 PAM inactive, MrgX1 agonist inactive, RGS4 pot inactive, RGS4 inh 11, MrgX1 antag inactive, RGS4 block valid 58%, M3R Ca ctr 35% and M3R basal Ca ctr inactive.
Screening Cc1cc(C)cc(N2C(=O)NC(=O)/C(=C\c3cccn3-c3ccccc3)C2=O)c1 returned MrgX1 PAM inactive, MrgX1 agonist inactive, RGS4 pot inactive, RGS4 inh 9.2, MrgX1 antag inactive, RGS4 block valid 18%, M3R Ca ctr inactive and M3R basal Ca ctr 15%.
`CCCCCCN1CCN(c2ccc(Cl)cc2)CC1` gave MrgX1 PAM inactive, MrgX1 agonist inactive, RGS4 pot inactive, RGS4 inh inactive and MrgX1 antag inactive.
`COC1CC(OC2CCC3(C)C(CCC4C3CCC3(C)C(C5=CC(=O)OC5)C(OC(C)=O)CC43O)C2)OC(C)C1OC1OC(COC2OC(CO)C(O)C(O)C2O)C(O)C(O)C1O` (stereo unspecified) gave MrgX1 PAM inactive, MrgX1 agonist inactive, RGS4 pot inactive, RGS4 inh inactive and MrgX1 antag inactive.
For Cc1cc(C)cc(N2C(=O)NC(=O)/C(=C\c3cccn3-c3ccc(Cl)cc3)C2=O)c1 the results were MrgX1 PAM inactive, MrgX1 agonist inactive, RGS4 pot inactive, RGS4 inh inactive and MrgX1 antag inactive.
COc1ccccc1N1C(=O)NC(=O)/C(=C\c2cnn(-c3ccccc3)c2)C1=O was read as MrgX1 PAM inactive, MrgX1 agonist inactive, RGS4 pot inactive, RGS4 inh inactive and MrgX1 antag inactive.
For CN1CCN(Cc2ccc3ccccc3c2)CC1 the results were MrgX1 PAM inactive, MrgX1 agonist inactive, RGS4 pot inactive, RGS4 inh inactive and MrgX1 antag inactive.
For CC(NC1=NCCS1)c1ccccc1 (stereo unspecified) the results were MrgX1 PAM inactive, MrgX1 agonist inactive, RGS4 pot inactive, RGS4 inh inactive and MrgX1 antag inactive.
`Cc1ccc(N2C(=O)NC(=O)/C(=C/C=C/c3ccco3)C2=O)cc1` gave MrgX1 PAM inactive, MrgX1 agonist inactive, RGS4 pot inactive, RGS4 inh inactive, MrgX1 antag inactive, RGS4 block valid inactive, M3R Ca ctr inactive and M3R basal Ca ctr 16%.
Cc1nn(Cc2ccccc2)c(Cl)c1C(=O)OCC(=O)NCC1CCCO1 (stereo unspecified) was read as MrgX1 PAM inactive, MrgX1 agonist inactive, RGS4 pot inactive, RGS4 inh inactive and MrgX1 antag inactive.
